# According to ChEMBL document CHEMBL4043093, “2-Oxo-3, 4-dihydropyrimido[4, 5-d]pyrimidinyl derivatives as new irreversible pan fibroblast growth factor receptor (FGFR) inhibitors” (Eur J Med Chem, 2017):
# What was measured:
# [1] = biological target: Tyrosine-protein kinase Fer (Homo sapiens) (UniProt P16591); assay: Inhibition of wild-type human partial length FER (S542 to T822 residues) expressed in Escherichia coli BL21 assessed as residual activity at 1000 nM after 30 mins by Kinomescan method relative to control
# [2] = biological target: Phosphatidylinositol 3-kinase C2 domain-containing subunit gamma (Homo sapiens) (UniProt O75747); assay: Inhibition of wild-type human partial length PIK3C2G (M1 to I1446 residues) expressed in HEK293 cells assessed as residual activity at 1000 nM after 30 mins by Kinomescan method relative to control; type: cell-based
# [3] = system: Epidermal growth factor receptor (Homo sapiens), P00533 [UNDEFINED MUTATION]; assay: Inhibition of human partial length EGFR L747-S752del/P753S mutant expressed in Escherichia coli BL21 assessed as residual activity at 1000 nM after 30 mins by Kinomescan method relative to control
# How it was run: (§1)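 KINOMEscan binding panel of 456 kinases, with the test compound at a single concentration of 1 µM. Read-out is Percent Control.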
# [4] = biological target: Death-associated protein kinase 1 (Homo sapiens) (UniProt P53355); assay: Inhibition of wild-type human partial length DAPK1 (M1 to F296 residues) expressed in Escherichia coli BL21 assessed as residual activity at 1000 nM after 30 mins by Kinomescan method relative to control
# [5] = biological target: Interleukin-1 receptor-associated kinase 4 (Homo sapiens) (UniProt Q9NWZ3); assay: Inhibition of wild-type human partial length IRAK4 (M1 to S460 residues) expressed in HEK293 cells assessed as residual activity at 1000 nM after 30 mins by Kinomescan method relative to control; type: cell-based
# [6] = biological target: Tyrosine-protein kinase Blk (Homo sapiens) (UniProt P51451); assay: Inhibition of wild-type human partial length BLK (G211 to L503 residues) expressed in Escherichia coli BL21 assessed as residual activity at 1000 nM after 30 mins by Kinomescan method relative to control
# [7] = biological target: Non-receptor tyrosine-protein kinase TYK2 (Homo sapiens) (UniProt P29597); assay: Inhibition of wild-type human partial length TYK2 JH1 catalytic domain (V877 to C1187 residues) expressed in HEK293 cells assessed as residual activity at 1000 nM after 30 mins by Kinomescan method relative to control; type: cell-based
# [8] = system: Phosphatidylinositol 4,5-bisphosphate 3-kinase catalytic subunit alpha isoform (Homo sapiens), P42336 [I800L]; assay: Inhibition of human partial length PIK3CA I800L mutant (R108 to N1068 residues) expressed in HEK293 cells assessed as residual activity at 1000 nM after 30 mins by Kinomescan method relative to control; type: cell-based
# How it was run: (§2)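 Single-point screen at a fixed 1 µM, run within a 456-kinase DiscoveRx KINOMEscan panel. Each kinase's read-out is Percent Control, i.e. signal relative to a control without compound. Hits were scored by a Percent Control < 35 cut-off, and an S(35) selectivity score was calculated across the non-mutant kinases.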
# [9] = biological target: Tyrosine-protein kinase receptor TYRO3 (Homo sapiens) (UniProt Q06418); assay: Inhibition of wild-type human partial length TYRO3 (S497 to T814 residues) expressed in Escherichia coli BL21 assessed as residual activity at 1000 nM after 30 mins by Kinomescan method relative to control
# [10] = biological target: Ephrin type-A receptor 1 (Homo sapiens) (UniProt P21709); assay: Inhibition of wild-type human partial length EPHA1 (V588 to I913 residues) expressed in Escherichia coli BL21 assessed as residual activity at 1000 nM after 30 mins by Kinomescan method relative to control
# [11] = system: Serine/threonine-protein kinase B-raf (Homo sapiens), P15056 [V600E]; assay: Inhibition of human partial length BRAF V600E mutant (S429 to E741 residues) expressed in HEK293 cells assessed as residual activity at 1000 nM after 30 mins by Kinomescan method relative to control; type: cell-based; how it was run: as §1
# [12] = biological target: Leukocyte tyrosine kinase receptor (Homo sapiens) (UniProt P29376); assay: Inhibition of wild-type human partial length LTK (P422 to S744 residues) expressed in Escherichia coli BL21 assessed as residual activity at 1000 nM after 30 mins by Kinomescan method relative to control
# [13] = biological target: Serine/threonine-protein kinase WNK1 (Homo sapiens) (UniProt Q9H4A3); assay: Inhibition of wild-type human partial length WNK1 (Q194 to A490 residues) expressed in HEK293 cells assessed as residual activity at 1000 nM after 30 mins by Kinomescan method relative to control; type: cell-based
# [14] = biological target: Homeodomain-interacting protein kinase 2 (Homo sapiens) (UniProt Q9H2X6); assay: Inhibition of wild-type human partial length HIPK2 (M153 to S564 residues) expressed in HEK293 cells assessed as residual activity at 1000 nM after 30 mins by Kinomescan method relative to control; type: cell-based
# [15] = biological target: Focal adhesion kinase 1 (Homo sapiens) (UniProt Q05397); assay: Inhibition of wild-type human partial length FAK (D402 to R696 residues) expressed in Escherichia coli BL21 assessed as residual activity at 1000 nM after 30 mins by Kinomescan method relative to control
# [16] = system: Phosphatidylinositol 4,5-bisphosphate 3-kinase catalytic subunit alpha isoform (Homo sapiens), P42336 [H1047Y]; assay: Inhibition of human partial length PIK3CA H1047Y mutant (R108 to N1068 residues) expressed in HEK293 cells assessed as residual activity at 1000 nM after 30 mins by Kinomescan method relative to control; type: cell-based; how it was run: as §1
# Plasmodium falciparum = assay: Inhibition of wild-type Plasmodium falciparum full length CDPK1 (M1 to S524 residues) expressed in HEK293 cells assessed as residual activity at 1000 nM after 30 mins by Kinomescan method relative to control; type: cell-based; how it was run: as §2
# [17] = biological target: Protein kinase C iota type (Homo sapiens) (UniProt P41743); assay: Inhibition of wild-type human partial length PRKCI (H215 to V587 residues) expressed in HEK293 cells assessed as residual activity at 1000 nM after 30 mins by Kinomescan method relative to control; type: cell-based
# [18] = biological target: Mitogen-activated protein kinase 3 (Homo sapiens) (UniProt P27361); assay: Inhibition of wild-type human full length ERK1 (M1 to P379 residues) expressed in Escherichia coli BL21 assessed as residual activity at 1000 nM after 30 mins by Kinomescan method relative to control
# How it was run: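 Single-concentration screen at 1 µM across a 456-kinase KINOMEscan panel. The read-out is Percent Control for each kinase.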
# [19] = system: Mast/stem cell growth factor receptor Kit (Homo sapiens), P10721 [L576P]; assay: Inhibition of human partial length KIT L576P mutant (Y545 to D952 residues) expressed in Escherichia coli BL21 assessed as residual activity at 1000 nM after 30 mins by Kinomescan method relative to control; how it was run: as §1
# [20] = system: Receptor-type tyrosine-protein kinase FLT3 (Homo sapiens), P36888 [K663Q]; assay: Inhibition of human partial length FLT3 K663Q mutant (V592 to Y969 residues) expressed in Escherichia coli BL21 assessed as residual activity at 1000 nM after 30 mins by Kinomescan method relative to control; how it was run: as §1
# Sequence of Mitogen-activated protein kinase 3 (Homo sapiens) (P27361 whole entry, the tested form may be a part): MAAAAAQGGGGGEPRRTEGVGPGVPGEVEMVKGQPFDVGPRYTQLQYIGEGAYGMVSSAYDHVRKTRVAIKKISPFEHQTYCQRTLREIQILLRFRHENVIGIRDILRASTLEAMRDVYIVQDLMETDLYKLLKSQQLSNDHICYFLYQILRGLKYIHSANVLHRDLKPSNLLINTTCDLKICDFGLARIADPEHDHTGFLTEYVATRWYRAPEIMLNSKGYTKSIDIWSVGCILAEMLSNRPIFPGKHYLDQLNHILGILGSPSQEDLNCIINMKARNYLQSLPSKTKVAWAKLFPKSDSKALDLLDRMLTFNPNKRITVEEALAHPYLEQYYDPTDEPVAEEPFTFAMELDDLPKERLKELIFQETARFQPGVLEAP
# Sequence of Tyrosine-protein kinase Blk (Homo sapiens) (P51451 2-505 limits assumed): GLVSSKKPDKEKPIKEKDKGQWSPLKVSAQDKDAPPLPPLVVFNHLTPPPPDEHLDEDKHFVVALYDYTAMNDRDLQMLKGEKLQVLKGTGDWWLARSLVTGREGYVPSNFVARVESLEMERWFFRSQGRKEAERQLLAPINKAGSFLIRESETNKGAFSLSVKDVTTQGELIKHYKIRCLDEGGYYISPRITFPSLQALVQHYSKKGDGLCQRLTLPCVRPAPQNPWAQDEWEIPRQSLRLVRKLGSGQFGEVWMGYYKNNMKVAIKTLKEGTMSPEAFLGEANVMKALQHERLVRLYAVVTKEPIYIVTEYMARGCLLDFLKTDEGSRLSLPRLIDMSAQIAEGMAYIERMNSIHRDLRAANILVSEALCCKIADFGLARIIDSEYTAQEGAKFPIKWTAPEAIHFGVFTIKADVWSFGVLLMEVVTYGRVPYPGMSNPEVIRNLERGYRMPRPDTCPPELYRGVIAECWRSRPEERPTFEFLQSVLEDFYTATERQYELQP
# Sequence of Mast/stem cell growth factor receptor Kit (Homo sapiens), P10721 [L576P] (P10721 whole entry L576P, the tested form may be a part): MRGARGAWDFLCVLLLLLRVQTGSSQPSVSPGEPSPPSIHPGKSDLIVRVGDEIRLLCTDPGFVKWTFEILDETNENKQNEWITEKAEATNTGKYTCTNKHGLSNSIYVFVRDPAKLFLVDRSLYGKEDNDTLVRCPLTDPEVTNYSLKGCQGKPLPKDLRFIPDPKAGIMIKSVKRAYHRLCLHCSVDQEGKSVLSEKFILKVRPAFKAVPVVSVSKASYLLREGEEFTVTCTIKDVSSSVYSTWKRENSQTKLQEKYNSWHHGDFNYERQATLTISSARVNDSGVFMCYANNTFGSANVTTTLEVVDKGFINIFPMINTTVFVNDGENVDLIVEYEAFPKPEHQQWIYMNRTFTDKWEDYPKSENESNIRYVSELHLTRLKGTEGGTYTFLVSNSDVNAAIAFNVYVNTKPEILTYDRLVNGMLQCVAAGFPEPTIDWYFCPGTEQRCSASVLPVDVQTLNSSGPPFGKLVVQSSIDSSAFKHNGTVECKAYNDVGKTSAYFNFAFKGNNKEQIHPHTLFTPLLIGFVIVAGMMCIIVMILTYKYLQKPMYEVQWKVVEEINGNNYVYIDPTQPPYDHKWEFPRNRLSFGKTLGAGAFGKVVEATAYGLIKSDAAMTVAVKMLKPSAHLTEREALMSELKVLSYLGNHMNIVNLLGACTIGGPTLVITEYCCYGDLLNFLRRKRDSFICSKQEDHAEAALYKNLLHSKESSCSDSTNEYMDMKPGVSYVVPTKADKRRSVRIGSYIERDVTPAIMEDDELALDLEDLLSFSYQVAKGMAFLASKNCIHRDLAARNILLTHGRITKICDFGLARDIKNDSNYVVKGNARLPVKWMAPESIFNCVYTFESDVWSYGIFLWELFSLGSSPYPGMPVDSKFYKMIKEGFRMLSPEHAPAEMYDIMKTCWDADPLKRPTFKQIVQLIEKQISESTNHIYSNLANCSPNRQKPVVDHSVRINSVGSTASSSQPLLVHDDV
# Sequence of Protein kinase C iota type (Homo sapiens) (P41743 whole entry, the tested form may be a part): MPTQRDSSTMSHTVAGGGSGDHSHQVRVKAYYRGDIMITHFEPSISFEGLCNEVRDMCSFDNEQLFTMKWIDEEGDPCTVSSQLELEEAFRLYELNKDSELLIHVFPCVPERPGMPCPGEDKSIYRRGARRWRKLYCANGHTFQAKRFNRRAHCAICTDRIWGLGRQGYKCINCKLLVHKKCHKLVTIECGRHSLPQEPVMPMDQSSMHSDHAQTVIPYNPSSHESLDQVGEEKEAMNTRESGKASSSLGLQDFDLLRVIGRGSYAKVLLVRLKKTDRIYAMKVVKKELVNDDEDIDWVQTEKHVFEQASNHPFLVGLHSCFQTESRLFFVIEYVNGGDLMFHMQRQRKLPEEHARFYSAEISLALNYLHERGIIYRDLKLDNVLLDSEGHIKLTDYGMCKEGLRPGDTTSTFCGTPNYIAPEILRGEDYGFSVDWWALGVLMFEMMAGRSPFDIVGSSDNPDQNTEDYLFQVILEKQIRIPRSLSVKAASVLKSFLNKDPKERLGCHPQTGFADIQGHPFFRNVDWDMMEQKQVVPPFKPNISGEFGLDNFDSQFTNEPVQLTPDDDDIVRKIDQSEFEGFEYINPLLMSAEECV
# Sequence of Non-receptor tyrosine-protein kinase TYK2 (Homo sapiens) (P29597 whole entry, the tested form may be a part, canonical isoform): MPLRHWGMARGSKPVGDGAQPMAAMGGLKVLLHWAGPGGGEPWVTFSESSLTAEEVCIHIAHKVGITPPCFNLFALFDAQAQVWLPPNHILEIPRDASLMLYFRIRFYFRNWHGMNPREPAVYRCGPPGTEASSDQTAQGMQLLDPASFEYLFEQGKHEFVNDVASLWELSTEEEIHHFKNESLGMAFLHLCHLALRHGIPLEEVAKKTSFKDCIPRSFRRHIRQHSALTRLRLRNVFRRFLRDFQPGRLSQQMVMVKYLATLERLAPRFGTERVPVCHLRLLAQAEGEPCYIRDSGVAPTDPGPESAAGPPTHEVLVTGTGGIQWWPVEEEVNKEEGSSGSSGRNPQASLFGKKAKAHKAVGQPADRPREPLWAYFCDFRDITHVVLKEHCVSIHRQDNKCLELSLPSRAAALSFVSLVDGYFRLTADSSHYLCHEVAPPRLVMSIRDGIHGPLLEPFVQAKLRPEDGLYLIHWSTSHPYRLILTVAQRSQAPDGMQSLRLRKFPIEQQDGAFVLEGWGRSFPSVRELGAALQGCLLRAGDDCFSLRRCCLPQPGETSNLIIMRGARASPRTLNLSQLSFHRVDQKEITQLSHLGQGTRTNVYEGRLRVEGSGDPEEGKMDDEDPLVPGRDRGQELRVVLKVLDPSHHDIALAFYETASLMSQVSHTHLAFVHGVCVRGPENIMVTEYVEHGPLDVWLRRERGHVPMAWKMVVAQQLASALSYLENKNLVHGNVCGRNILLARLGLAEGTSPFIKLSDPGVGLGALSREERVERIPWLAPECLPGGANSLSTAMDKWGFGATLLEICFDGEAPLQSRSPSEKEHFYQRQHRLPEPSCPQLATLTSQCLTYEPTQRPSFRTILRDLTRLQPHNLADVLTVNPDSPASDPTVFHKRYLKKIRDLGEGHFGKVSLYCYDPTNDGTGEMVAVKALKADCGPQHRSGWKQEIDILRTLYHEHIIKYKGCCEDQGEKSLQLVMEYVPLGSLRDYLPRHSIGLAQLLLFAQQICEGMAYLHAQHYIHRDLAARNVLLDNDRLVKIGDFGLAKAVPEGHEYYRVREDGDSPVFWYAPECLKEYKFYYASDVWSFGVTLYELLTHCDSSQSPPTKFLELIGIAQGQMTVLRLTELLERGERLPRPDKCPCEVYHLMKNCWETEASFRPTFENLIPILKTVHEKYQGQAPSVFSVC
# Sequence of Homeodomain-interacting protein kinase 2 (Homo sapiens) (Q9H2X6 whole entry, looked up, the tested form may be a part): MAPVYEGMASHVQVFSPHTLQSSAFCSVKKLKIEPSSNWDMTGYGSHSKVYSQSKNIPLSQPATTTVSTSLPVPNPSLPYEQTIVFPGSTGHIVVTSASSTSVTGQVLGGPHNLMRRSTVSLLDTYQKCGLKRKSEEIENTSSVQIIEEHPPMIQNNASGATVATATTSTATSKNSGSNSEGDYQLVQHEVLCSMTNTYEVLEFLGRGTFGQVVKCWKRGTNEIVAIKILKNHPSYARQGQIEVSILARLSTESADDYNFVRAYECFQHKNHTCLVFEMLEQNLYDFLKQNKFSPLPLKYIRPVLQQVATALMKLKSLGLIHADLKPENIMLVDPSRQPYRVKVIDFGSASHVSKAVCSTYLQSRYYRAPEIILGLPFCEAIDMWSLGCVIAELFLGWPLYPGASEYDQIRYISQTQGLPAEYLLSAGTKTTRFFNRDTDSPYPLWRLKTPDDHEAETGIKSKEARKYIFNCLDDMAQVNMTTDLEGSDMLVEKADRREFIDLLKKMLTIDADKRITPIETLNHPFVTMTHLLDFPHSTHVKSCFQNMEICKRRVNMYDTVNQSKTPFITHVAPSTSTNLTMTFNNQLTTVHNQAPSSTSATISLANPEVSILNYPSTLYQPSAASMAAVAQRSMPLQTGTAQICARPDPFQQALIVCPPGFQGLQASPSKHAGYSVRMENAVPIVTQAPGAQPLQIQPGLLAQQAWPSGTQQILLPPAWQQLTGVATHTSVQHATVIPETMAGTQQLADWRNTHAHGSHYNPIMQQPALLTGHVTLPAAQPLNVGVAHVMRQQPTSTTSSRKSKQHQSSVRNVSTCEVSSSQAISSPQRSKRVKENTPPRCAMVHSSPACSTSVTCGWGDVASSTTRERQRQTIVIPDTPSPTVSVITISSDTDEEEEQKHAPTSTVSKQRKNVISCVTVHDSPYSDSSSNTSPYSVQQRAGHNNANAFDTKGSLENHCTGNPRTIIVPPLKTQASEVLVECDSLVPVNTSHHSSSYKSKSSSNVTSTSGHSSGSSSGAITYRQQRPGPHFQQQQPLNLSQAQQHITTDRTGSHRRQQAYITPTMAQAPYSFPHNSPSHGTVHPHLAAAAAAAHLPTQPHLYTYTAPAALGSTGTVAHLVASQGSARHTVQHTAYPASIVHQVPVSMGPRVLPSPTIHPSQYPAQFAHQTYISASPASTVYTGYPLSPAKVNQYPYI
smiles,measurement,setting,value
COc1cc(OC)c(Cl)c(N2Cc3cnc(Nc4ccc(F)cc4)nc3N(C3CCN(C(=O)/C=C/CN(C)C)CC3)C2=O)c1Cl,Activity,[1],67%
same,Activity,[2],95%
same,Activity,[3],100%
same,Activity,[4],100%
same,Activity,[5],100%
same,Activity,[6],0.6%
same,Activity,[7],83%
same,Activity,[8],83%
same,Activity,[9],57%
same,Activity,[10],82%
same,Activity,[11],83%
same,Activity,[12],95%
same,Activity,[13],59%
same,Activity,[14],100%
same,Activity,[15],78%
same,Activity,[16],100%
same,Activity,Plasmodium falciparum,100%
same,Activity,[17],100%
same,Activity,[18],100%
same,Activity,[19],2.6%
same,Activity,[20],100%
